Source: article PMC6889097 (Virologica Sinica, 2019)
pIC50: −log10 of the molar value. Read-outs that look alike come from different tables or passages of the source. Marks after values point to notes of the source that are not given here.

Assays:
Cell viability = format: cell-based, human; settings: human; for CC50 at 48 h: uninfected U937 cells; for CC50: U937 cells
In short: (§1)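 Uninfected U937 cells, 40,000/well (1 × 10^6 cells/mL) in RPMI 1640 + 10% FBS, were incubated with serially diluted test compound in 384-well plates for 48 h at 37 ℃/5% CO2. After the plates were spun at 500 ×g for 3 min, supernatant was replaced with medium containing 20% MTS reagent for 1 h at 37 ℃. OD490 was read against reference OD630, and CC50 was derived.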

[1] = test system: A/PuertoRico/8/1934 (H1N1) influenza virus; test: microbe, parasite or virus in culture; format: cell-based, influenza virus A/PuertoRico/8/1934 (H1N1)
CCL2 = test: cells; format: cell-based, human; settings: for pIC50: Homo sapiens
CXCL10 = test: cells; format: cell-based, human; settings: for pIC50: Homo sapiens, U-937, read-out: IC50 CXCL10
[2] = test system: lethal influenza virus infection; settings: mouse, cited from earlier work
U937 cells = test: Cell viability; format: cell-based, human; settings: 50% cytotoxic concentration, MTS assay, U937 cells; validation panel (Table 2)
In short: as §1

[3] = Influenza A virus, H1N1, U-937, read-out: IC50 NA

| SMILES | CC50 at 48 h (Cell viability) [µM] | CC50 (Cell viability) [µM] | In vivo: the protective effect of mice from lethal influenza infection [2] | IC50 NA [1] | IC50 CCL2 (CCL2) | IC50 CXCL10 (CXCL10) | reported effect on survival rate of influenza-infected mice ([2]; in vivo) | also measured |
| --- | --- | --- | --- | --- | --- | --- | --- | --- |
| CC(C)n1c(/C=C/C(O)CC(O)CC(=O)O)c(-c2ccc(F)cc2)c2ccccc21 (stereo not shown) [Fluvastatin] | > 90 | – | – | – | – | – | – | – |
| CC[C@@H]1/C=C(\C)C[C@H](C)C[C@H](OC)[C@H]2O[C@@](O)(C(=O)C(=O)N3CCCC[C@H]3C(=O)O[C@H](/C(C)=C/[C@@H]3CC[C@@H](O)[C@H](OC)C3)[C@H](C)[C@@H](O)CC1=O)[C@H](C)C[C@@H]2OC [Ascomycin, ascomycin] | – | 62 | + | – | – | – | – | antiviral effect in the U937 cell model (result in words) [1]: antiviral effects; pIC50 [1, 3]: 4.67; pIC50 (CCL2; U-937, read-out: IC50 CCL2): 5.09; pIC50 (CXCL10): 5.00 |
| CN(CCOc1ccc(CC2SC(=O)NC2=O)cc1)c1ccccn1 (stereo not shown) [Rosiglitazone, rosiglitazone] | – | > 100 | + | – (key: –: lower than 50% inhibition or not effective) | – (key: –: lower than 50% inhibition or not effective) | – (key: –: lower than 50% inhibition or not effective) | improve the survival rate and pathology | – |
| CC(C)Oc1ccc(-c2nc(-c3cccc4c3CC[C@@H]4NCCO)no2)cc1C#N [Ozanimod, ozanimod] | – | 26 | + | – (key: –: lower than 50% inhibition or not effective) | – | – | improve the survival rate and pathology | pIC50 (CCL2; U-937, read-out: IC50 CCL2): 5.11; pIC50 (CXCL10): 4.97 |
| CCC(C)(C)C(=O)O[C@H]1C[C@@H](C)C=C2C=C[C@H](C)[C@H](CC[C@@H]3C[C@@H](O)CC(=O)O3)[C@H]21 [Simvastatin] | 66.8 | – | – | – | – | – | – | – |
| CNCCCC1c2ccccc2C=Cc2ccccc21 [Protriptyline] | > 90 | – | – | – | – | – | – | – |
| O=C(O)C[C@H](O)C[C@H](O)/C=C/c1c(C2CC2)nc2ccccc2c1-c1ccc(F)cc1 [Pitavastatin] | > 90 | – | – | – | – | – | – | – |
| C=CC(=O)N1CCC[C@@H](n2nc(-c3ccc(Oc4ccccc4)cc3)c3c(N)ncnc32)C1 [Ibrutinib, ibrutinib] | – | 26.5 | +^i | –^h (key: –: lower than 50% inhibition or not effective) | – | – | improve the survival rate and pathology | pIC50 (CCL2; U-937, read-out: IC50 CCL2): 6.21; pIC50 (CXCL10): 6.02; reported protection of mice from lethal influenza infection ([2]; in vivo): protect mice from lethal influenza infection |
| Cc1ccc(-c2ncc(Cl)cc2-c2ccc(S(C)(=O)=O)cc2)cn1 [Etoricoxib, etoricoxib] | – | > 50 | ±^j | – (key: –: lower than 50% inhibition or not effective) | – (key: –: lower than 50% inhibition or not effective) | – (key: –: lower than 50% inhibition or not effective) | no improvement on the survival rate | effect on the production of CCL2 in U937 cell model (result in words) (CCL2): no inhibitory effect; effect on the production of CXCL10 in U937 cell model (result in words) (CXCL10): no inhibitory effect |
| Cc1nc(Nc2ncc(C(=O)Nc3c(C)cccc3Cl)s2)cc(N2CCN(CCO)CC2)n1 [Dasatinib] | > 90 | – | – | – | – | – | – | – |
| CC(C)Cc1ccc(C(C)C(=O)O)cc1 (stereo not shown) [Ibuprofen, ibuprofen] | – | > 50 | – | – (key: –: lower than 50% inhibition or not effective) | – (key: –: lower than 50% inhibition or not effective) | – (key: –: lower than 50% inhibition or not effective) | – | effect on the production of CCL2 in U937 cell model (result in words) (CCL2): no inhibitory effect; effect on the production of CXCL10 in U937 cell model (result in words) (CXCL10): no inhibitory effect |
| CCOC(=O)N[C@@H]1CC[C@@H]2[C@@H](C1)C[C@H]1C(=O)O[C@H](C)[C@H]1[C@H]2/C=C/c1ccc(-c2cccc(F)c2)cn1 [Vorapaxar, vorapaxar] | – | > 80 | + | – (key: –: lower than 50% inhibition or not effective) | – | – | improve the survival rate and pathology | pIC50 (CCL2; U-937, read-out: IC50 CCL2): 5.28; pIC50 (CXCL10): 4.88 |
| CCOC(=O)C1=C[C@@H](OC(CC)CC)[C@H](NC(C)=O)[C@@H](N)C1 [Oseltamivir] | – | – | + | – | – (key: –: lower than 50% inhibition or not effective) | – (key: –: lower than 50% inhibition or not effective) | – | CC50 (U937 cells): > 100 µM; antiviral effect in the U937 cell model (result in words) [1]: antiviral effects; pIC50 ([1]; read-out: IC50 NA): 6.24 |
| C[C@H]1COc2c(N3CCN(C)CC3)c(F)cc3c(=O)c(C(=O)O)cn1c23 [Levofloxacin] | > 90 | – | – | – | – | – | – | pIC50 (CCL2; U-937, 48 h, read-out: IC50 CCL2): ≥ 5.00; reported survival rate in mice infected with the H1N1 PR8 virus ([2]; in vivo): increased the survival rate |
| NC(=O)c1ncn([C@@H]2O[C@H](CO)[C@@H](O)[C@H]2O)n1 [Ribavirin] | – | > 160 | – | – | – (key: –: lower than 50% inhibition or not effective) | – (key: –: lower than 50% inhibition or not effective) | – | antiviral effect in the U937 cell model (result in words) [1]: antiviral effects; pIC50 [1, 3]: 4.58 |
